Source: ChEMBL document CHEMBL1833936, “7-azaindenoisoquinolines as topoisomerase I inhibitors and potential anticancer agents” (J Med Chem, 2011)
Converted amounts (≈) assume the structure as drawn. The source made the active and inactive calls. No cut-off for these calls is given here.

Tests used:
[1] = biological target: T1, DNA topoisomerase 1 (Homo sapiens) (UniProt P11387); test: Inhibition of human topoisomerase 1 assessed as inhibition of radiolabeled DNA fragment cleavage after 20 mins by gel-based phosphoimaging relative to control
T1 sequence (whole entry): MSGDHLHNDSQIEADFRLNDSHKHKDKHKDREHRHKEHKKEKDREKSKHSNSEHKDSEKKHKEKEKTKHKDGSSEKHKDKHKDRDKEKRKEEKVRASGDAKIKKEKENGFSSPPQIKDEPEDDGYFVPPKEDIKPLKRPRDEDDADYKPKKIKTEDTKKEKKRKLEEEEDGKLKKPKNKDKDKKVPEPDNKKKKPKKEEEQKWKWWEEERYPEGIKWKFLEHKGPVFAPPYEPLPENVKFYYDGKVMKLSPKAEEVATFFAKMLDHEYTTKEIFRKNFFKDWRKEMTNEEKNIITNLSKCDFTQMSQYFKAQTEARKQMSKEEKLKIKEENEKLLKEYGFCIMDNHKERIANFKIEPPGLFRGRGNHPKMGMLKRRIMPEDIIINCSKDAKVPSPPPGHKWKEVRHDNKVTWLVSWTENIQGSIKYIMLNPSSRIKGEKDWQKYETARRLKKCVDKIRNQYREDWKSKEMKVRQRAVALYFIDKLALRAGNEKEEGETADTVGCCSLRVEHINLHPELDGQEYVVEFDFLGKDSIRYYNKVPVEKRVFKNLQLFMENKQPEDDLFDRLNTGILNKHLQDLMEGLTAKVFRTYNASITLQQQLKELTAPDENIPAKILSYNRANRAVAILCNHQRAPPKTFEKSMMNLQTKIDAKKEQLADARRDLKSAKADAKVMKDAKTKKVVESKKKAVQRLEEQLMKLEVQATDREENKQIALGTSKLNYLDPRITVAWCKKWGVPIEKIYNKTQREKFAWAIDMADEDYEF
How it was run: (§1)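 Human recombinant Top1 purified from baculovirus. About 2 nM 117-bp DNA substrate, 3′-end-labeled with [α-32P]-dGTP by Klenow fill-in. Stopped with 0.5% SDS and formamide loading dye; 20% denaturing PAGE, phosphoimager. Tested at 0.1, 1, 10 and 100 μM.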

[2] = biological target: T1, DNA topoisomerase 1 (Homo sapiens); test: Inhibition of human topoisomerase 1 assessed as inhibition of radiolabeled DNA fragment cleavage 0.1 to 100 uM after 20 mins by gel-based phosphoimaging relative to control; how it was run: as §1
[3] = biological target: T1, DNA topoisomerase 1 (Homo sapiens); test: Inhibition of human topoisomerase 1 assessed as inhibition of radiolabeled DNA fragment cleavage up to 100 uM after 20 mins by gel-based phosphoimaging relative to control; how it was run: as §1
[4] = Aqueous solubility at pH 7.5 after 24 hrs by HPLC; format: physicochemical
How it was run: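 Solid sample (4–10 mg) shaken in 1 M Tris buffer pH 7.5 for 24 h at 25 °C, then centrifuged and supernatant filtered. Supernatant analysed by reverse-phase C18 HPLC eluting methanol (1% TFA)/water 90:10. Concentration from one-point calibration against buffer solutions of known concentration.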

MCF7 = test: Cytotoxicity against human MCF7 cells after 48 hrs by SRB assay; format: functional; details: MCF7, 48 h
How it was run: (§2)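 NCI 60-cell-line screen. Cells incubated 48 h with five 10-fold dilutions starting at 100 μM, then stained with sulforhodamine B. Optical density relative to control plotted against log concentration.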

OVCAR-3 = test: Cytotoxicity against human OVCAR3 cells after 48 hrs by SRB assay; format: functional; details: OVCAR-3, 48 h; how it was run: as §2
SN12C = test: Cytotoxicity against human SN12C cells after 48 hrs by SRB assay; format: functional; how it was run: as §2
HCT-116 = test: Cytotoxicity against human HCT116 cells after 48 hrs by SRB assay; format: functional; details: HCT-116, 48 h; how it was run: as §2
UACC-62 = test: Cytotoxicity against human UACC62 cells after 48 hrs by SRB assay; format: functional; details: UACC-62, 48 h; how it was run: as §2
[5] = biological target: T1, DNA topoisomerase 1 (Homo sapiens); test: Inhibition of human topoisomerase 1-mediated DNA relaxation assessed as DNA intercalation at 1 to 100 uM after 30 mins by gel electrophoresis relative to control
How it was run: (§3)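 Two-step unwinding assay. SV40 DNA first fully relaxed with excess Top1 for 15 min at 37 °C without drug. Relaxed DNA then incubated 30 min at 37 °C with drug at 1, 3, 10, 30 or 100 μM. Control was a further 30 min incubation at 37 °C without drug. Products resolved on gel.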

DU-145 = test: Cytotoxicity against human DU145 cells after 48 hrs by SRB assay; format: functional; details: DU-145, 48 h; how it was run: as §2
SF-539 = test: Cytotoxicity against human SF539 cells after 48 hrs by SRB assay; format: functional; details: SF-539, 48 h; how it was run: as §2
HOP-62 = test: Cytotoxicity against human HOP62 cells after 48 hrs by SRB assay; format: functional; details: HOP-62, 48 h; how it was run: as §2
[6] = biological target: T1, DNA topoisomerase 1 (Homo sapiens); test: Inhibition of human topoisomerase 1-mediated DNA relaxation assessed as DNA intercalation at compound concentration above 3 uM after 30 mins by gel electrophoresis relative to control; how it was run: as §3
[7] = biological target: T1, DNA topoisomerase 1 (Homo sapiens); test: Inhibition of human topoisomerase 1-mediated DNA relaxation assessed as DNA intercalation at 100 uM after 30 mins by gel electrophoresis relative to control; how it was run: as §3

| Compound | inhibition [1] | inhibition [2] | inhibition [3] | solubility at 24 h [4] [mM] | GI50 (MCF7) [nM] | GI50 (OVCAR-3) [nM] | GI50 (SN12C) [nM] | GI50 (HCT-116) [nM] | GI50 (UACC-62) [nM] | Activity [5] | GI50 (DU-145) [nM] | GI50 (SF-539) [nM] | GI50 (HOP-62) [nM] | Activity [6] | Activity [7] |
| --- | --- | --- | --- | --- | --- | --- | --- | --- | --- | --- | --- | --- | --- | --- | --- |
| COc1cc2c3c(n(CCCn4ccnc4)c(=O)c2cc1OC)-c1ncccc1C3=O | Dose-dependent effect | Active | Active |  |  |  |  |  |  |  |  |  |  |  |  |
| O=C1c2cccnc2-c2c1c1ccc([N+](=O)[O-])cc1c(=O)n2CCCN1CCOCC1 |  | Active |  |  |  |  |  |  |  |  |  |  |  |  |  |
| CN(C)CCCn1c2c(c3ccccc3c1=O)C(=O)c1ccccc1-2 |  | Active |  | 0.28 (≈ 0.0931 mg/mL) | 550 | 1660 |  |  |  |  |  |  |  |  |  |
| COc1cc2c3c(n(CCCN4CCOCC4)c(=O)c2cc1OC)-c1ncccc1C3=O | Dose-dependent effect | Active | Active |  | 52 | 370 | 520 | 220 | 95 | inactive | 310 | 290 | 300 |  |  |
| CN(C)CCCn1c2c(c3ccc([N+](=O)[O-])cc3c1=O)C(=O)c1cccnc1-2 |  | Active |  |  | 360 | 2290 | 1000 | 440 | 3310 |  | 930 | 2690 | 2350 |  |  |
| COc1cc2c3c(n(CCCN(C)C)c(=O)c2cc1OC)-c1ccccc1C3=O |  | Active |  | 60 (≈ 23.5 mg/mL) | 6170 |  | 11000 |  |  |  |  | 6170 | 11500 |  |  |
| O=C1c2cccnc2-c2c1c1ccccc1c(=O)n2CCCn1ccnc1 |  | Active |  |  | 3390 | 8710 | 3720 | 1200 | 35500 |  | 2880 | 5130 | 7240 |  |  |
| COc1cc2c3c(n(CCCN)c(=O)c2cc1OC)-c1ncccc1C3=O |  | Active |  |  | 49000 | 1580 | 2880 | 380 | 8130 |  | 1620 | 2190 | 3020 |  |  |
| O=C1c2cccnc2-c2c1c1ccccc1c(=O)n2CCCNCCO |  | inactive |  |  | 480 | 1550 | 760 | 300 | 3090 |  | 410 | 870 | 1410 |  |  |
| O=C1c2cccnc2-c2c1c1ccccc1c(=O)n2CCCN1CCOCC1 |  | Active |  |  | 2750 | 28200 | 5370 | 1860 | > 100000 |  | 3550 | 5620 | 35500 |  |  |
| COc1cc2c3c(n(C)c(=O)c2cc1OC)-c1cc2c(cc1C3=O)OCO2 |  | Active |  |  | 1910 |  |  | 11500 | 560 |  | 4790 | 1660 | 8510 |  |  |
| CN(C)CCCn1c2c(c3ccccc3c1=O)C(=O)c1cccnc1-2 |  | Active |  | 24 (≈ 8 mg/mL) | 250 | 2570 | 810 | 410 | 2690 |  | 1350 | 1910 | 1510 |  |  |
| COc1cc2c3c(n(CCCN(C)C)c(=O)c2cc1OC)-c1ncccc1C3=O |  | Active |  | 100 (≈ 39.3 mg/mL) | 440 | 3550 | 3160 | 1580 | 13200 |  | 1700 | 4070 | 3390 | Dose-dependent effect | Active |
| COc1cc2c3c(n(CCCNCCO)c(=O)c2cc1OC)-c1ncccc1C3=O |  | Active |  |  | 74 | 340 | 230 | 150 | 120 |  | 320 | 260 | 300 |  |  |
| CC[C@@]1(O)C(=O)OCc2c1cc1n(c2=O)Cc2cc3ccccc3nc2-1 [CAMPTOTHECIN] |  |  |  |  | 13 |  |  |  |  |  |  |  |  |  |  |
| CN(C)CCCn1c2c(c3ccc([N+](=O)[O-])cc3c1=O)C(=O)c1ccccc1-2 |  | Active |  |  | 240 | 32400 |  |  |  |  |  |  |  |  |  |
